Compound activity from PubChem BioAssay.
Ecoli tolC – growth inhibitors of E. coli tolC mutant, primary screen, strain BW25113 ΔtolC::kan, 384-well; OD615; actives 2.2% (n = 65,000); growth inhibition, % at 10 µM (by protocol);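 active = growth inhibition at or above a cutoff equal to the mean over every tested compound plus 3 SD, cut at about 60% in these data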;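 note: growth measured after 20 h incubation at 37 °C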
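Material: E. coli BW25113 ΔtolC::kan, tolC deletion mutant strain. Measure: percent growth inhibition. Schedule: 37 °C, 20 h exposure. Doses: single-point testing at 10 µM. Signal: A615 absorbance measurement. Buffer or medium: kanamycin-containing LB broth (50 µg/mL).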
CYP2C19 inh – blockers of cytochrome P450 2C19 activity – biochemical, luminescence, ADME assay, primary screen. CYP2C19 Supersomes, luciferin-H EGE luminescence, 30 min. actives 21% (n = 96,000). AID 778, 2007. P33261. inhibition, % at 5 µM;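 active = CYP2C19 inhibition above a set limit at 5 µM in the primary screen, cut at about 50% in these data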;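 note: plate controls were negative control wells for no effect and 2.5 mM tranylcypromine positive control for full effect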
Target sequence (P33261 whole entry, looked up): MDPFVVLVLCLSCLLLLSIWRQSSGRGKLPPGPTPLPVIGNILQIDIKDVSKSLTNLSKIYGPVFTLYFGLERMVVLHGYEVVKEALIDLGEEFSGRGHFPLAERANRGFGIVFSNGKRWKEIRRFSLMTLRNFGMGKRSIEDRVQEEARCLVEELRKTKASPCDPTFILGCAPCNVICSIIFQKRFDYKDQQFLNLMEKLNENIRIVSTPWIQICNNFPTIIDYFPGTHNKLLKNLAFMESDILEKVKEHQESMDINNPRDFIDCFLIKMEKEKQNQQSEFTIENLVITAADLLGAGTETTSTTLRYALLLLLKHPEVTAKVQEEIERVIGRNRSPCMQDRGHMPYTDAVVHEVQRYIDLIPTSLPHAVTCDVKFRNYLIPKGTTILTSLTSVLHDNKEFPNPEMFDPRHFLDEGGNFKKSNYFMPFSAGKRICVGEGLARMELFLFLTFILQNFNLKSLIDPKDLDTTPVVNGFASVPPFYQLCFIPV
E coli WT exp – growth inhibitors of wild-type E. coli, primary screen, strain BW25113, expanded library, OD600; OD600 absorbance; growth inhibition, % at 100 µM; actives 0.15% (n = 98,000);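 active = growth inhibition above about 50% at one test dose, limit read from the data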;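 note: growth measured after 20 h incubation at 37 °C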
CYP2C9 activ – human CYP2C9 activators, primary screen, biochemical, luminescence; AID 1024, 2008; actives 1.4% (n = 96,000); Cytochrome P450 2C9 (Homo sapiens), P11712; recombinant CYP2C9, luciferin-H conversion; stronger effect = higher value; factor 1 = untreated enzyme, 0 = blocked; activation factor at 5 µM;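 active = activation factor of 2 or more for CYP2C9 at a 5 µM dose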;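 note: 0 = sulfaphenazole-blocked wells and 1 = vehicle-only wells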
CYP2C9 inhib – blockers of cytochrome P450 2C9 activity – biochemical, luminescence, ADME assay, primary screen. P11712. CYP2C9 Supersomes, luciferin-H conversion. inhibition, % at 5 µM. actives 20% (n = 96,000). AID 777, 2007;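 active = blocking of liver enzyme CYP2C9 beyond about 50% at 5 µM, limit read from the data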
CYP2C19 act – human CYP2C19 activators, primary screen, biochemical, luminescence; Cytochrome P450 2C19 (Homo sapiens), P33261; recombinant CYP2C19, luciferin-H EGE luminescence; stronger effect = higher value; 0 = fully inhibited enzyme, 1 = untreated enzyme; activation factor at 5 µM; 96,000 tested, under 10 active; AID 1025, 2008;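 active = activation factor of at least 2 at 5 µM in the primary screen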;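 note: 0 = wells with 2.5 mM tranylcypromine and 1 = vehicle-only wells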
* hit, by the source's call; . = no result given. A selection: hits, their analogues and other compounds. The true share with any hit is near 29%.

SMILES	Ecoli tolC	CYP2C19 inh	E coli WT exp	CYP2C9 activ	CYP2C9 inhib	CYP2C19 act
N#CC(Nc1ccccc1)c1ccccc1OCc1ccccc1 (stereo unspecified)	.	85.6*	2.0	0.1	89.3*	0.1
COc1ccc(CNC(=O)c2ccc(S(=O)(=O)N3CCCC3)cc2)cc1OC	.	4.1	-1.0	0.5	48.3	1
COc1cc(S(=O)(=O)Nc2cccc(C(=O)O)c2)c(OC)cc1Cl	.	-10.2	1.0	1.1	-10.0	1.1
COC(=O)c1ccc(OC)c(CSc2nnc(COc3cccc(C)c3)o2)c1	27.7	96.0*	-16.0	0.1	89.9*	0
CCc1nc2ccccc2c(C(=O)OCC(=O)Nc2ccc(S(=O)(=O)N3CCOCC3)cc2)c1C	29.6	-1.9	-2.0	0.5	54.0*	1
CCC(=O)N1c2ccccc2[C@@H](N(C(C)=O)c2ccccc2)C[C@H]1C	7.8	15.9	3.0	1	2.4	0.8
c1ccc2c(c1)nnn2-c1ncnc2sc3c(c12)CCCC3	18.5	11.0	3.0	2.1*	-107.3	0.9
CCCN(CCC)C(=O)C1CCN(c2cc(C)nc3c(-c4ccc(OC)c(OC)c4)c(C)nn23)CC1	1.8	48.3	2.0	0.5	51.3*	0.5
CC(C)c1ccccc1NC(=O)c1cccc(NC(=O)c2ccccc2)c1	.	22.4	-15.0	0.3	69.3*	0.8
CCOc1cc(N2CCOCC2)c(OCC)cc1NS(=O)(=O)c1ccc(Cl)s1	31.1	93.1*	10.0	0.4	60.2*	0.1
CCOC(=O)C(NCc1ccccc1)(NC(=O)c1ccccc1)C(F)(F)F (stereo unspecified)	.	52.1*	0.0	0.6	36.7	0.5
Cc1ccc(C(=O)Oc2cccc(NC(=O)c3ccco3)c2)cc1S(=O)(=O)N1CCC(C)CC1	.	59.8*	-14.0	0.1	85.2*	0.4
CSc1nsc(SC)c1C(=O)NCCNS(=O)(=O)c1ccc(C)cc1	7.2	18.7	1.0	0.5	45.3	0.8
Cc1nc2cc(N3CCCCC3)c(NC(=O)c3ccncc3)cc2c(=O)n1Cc1ccc(Cl)cc1	.	48.2	1.0	0.3	73.6*	0.5
c1ccc(Nc2nnc(SCc3cccc4ccccc34)s2)cc1	.	33.5	-8.0	2.1*	-111.3	0.7
Cc1ccc(-c2noc(CCC(=O)Nc3ccc4c(c3)OCO4)n2)cc1	-24.1	15.8	-11.0	0.7	33.4	0.8
CC(C)(C)c1cc(NC(=O)COc2ccc(Br)cc2)n(-c2ccccc2)n1	.	35.6	-14.0	1.1	-8.2	0.6
Cc1ccc(-c2nnn(CC(=O)N(Cc3cccs3)C(C(=O)NC3CCCC3)c3ccco3)n2)o1 (stereo unspecified)	14.2	14.3	-9.0	0.8	21.9	0.9
COc1cccc(OC)c1OCCOCCn1cnc2ccccc2c1=O	1.9	76.9*	11.0	0.8	21.2	0.2
C=CCOc1ccc(/C(O)=C2/C(=O)C(=O)N(CCCn3ccnc3)C2c2cccs2)cc1 (stereo unspecified)	20.4	31.4	0.0	0.6	38.2	0.7
O=C(C/C=N/OCc1ccc(Cl)cc1Cl)c1ccccc1	.	9.8	5.0	0.8	18.0	0.9
CCn1c(=S)ccc2ccc(OC)cc21	7.5	63.5*	4.0	0.7	27.7	0.4
Cc1ccc(CC(=O)NCCCc2ccccc2)cc1	.	78.9*	4.0	0.1	85.3*	0.2
COc1ccc(NS(=O)(=O)c2ccc3oc(SC4CCOC4=O)nc3c2)cc1 (stereo unspecified)	.	97.2*	0.0	0	100.3*	0
COc1ccc(CN2CCCCC2c2cccnc2)c(OC)c1C (stereo unspecified)	-0.6	38.5	.	0.9	5.0	0.6
SMILES	Ecoli tolC	CYP2C19 inh	E coli WT exp	CYP2C9 activ	CYP2C9 inhib	CYP2C19 act
O=c1c2ccccc2ncn1CCCSc1ccccc1	.	78.3*	-3.0	0.6	38.7	0.2
CCCCOc1ccc(-c2nnc(-c3ccncc3)o2)cc1	-22.0	96.2*	-4.0	0.5	54.4*	0
CCCCNC(=O)Nc1nnc(-c2ccc(OCC)cc2)o1	.	7.4	-4.0	0.8	20.1	0.9
N#CC1=C(N)N2C(=C(C#N)C13CCCCC3)SC1CCCCC12O (stereo unspecified)	53.6	41.0	-5.0	0.6	39.6	0.6
C=CCN1C(=O)CSc2ccc(C(=O)NCc3ccco3)cc21	-2.9	7.5	5.0	1	4.0	0.9
CC(=O)c1ccc(OCC(O)CN2CCN(CCO)CC2)cc1 (stereo unspecified)	-4.0	-5.9	-1.0	0.8	22.7	1.1
Cc1cccc(SCc2noc(C(=O)NCC3CCCO3)c2C(=O)O)c1 (stereo unspecified)	.	13.4	-1.0	0.7	28.3	0.9
Cc1cc(C)nc(NC(=O)CSc2nn(C)c(=S)s2)n1	8.8	6.1	9.0	1.2	-16.8	0.9
O=C(Oc1cccc(NC(=O)c2ccco2)c1)c1ccc(Br)c(S(=O)(=O)N2CCCCC2)c1	.	26.4	-14.0	0.5	47.6	0.7
COc1ccc(NC(=O)c2c(-c3ccccc3Cl)noc2C)c(OC)c1	6.3	59.2*	-35.0	0.5	48.6	0.4
CC(=O)c1cccc(NC(=O)C2C3C=CC(C4CC34)C2C(=O)O)c1 (stereo unspecified)	-3.3	8.5	-2.0	0.9	11.2	0.9
O=C(Cc1cc(=O)[nH]c(=O)[nH]1)NCCN1CCOCC1	-5.9	.	5.0	.	.	.
COC(=O)c1cc(-c2c(C)nn(-c3ccccc3)c2C)n[nH]1	6.8	-5.0	6.0	1	-4.9	1.1
COc1cc(Cc2cnc(N)nc2N)cc(OC)c1OC	97.1*	-19.2	100.0*	1.2	-19.8	1.2
COc1cccc(C(=O)NCc2nnc(SCC(=O)Nc3nccs3)n2-c2cccc(C)c2)c1	-10.9	.	.	.	.	.
Brc1ccc2ncnc(Nc3cccc4ccccc34)c2c1	.	80.1*	-17.0	0.4	59.0*	0.2
CCCOc1ccc(/C(O)=C2\C(=O)C(=O)N(CCCOC)C23C(=O)N(C)c2ccccc23)cc1 (stereo unspecified)	-6.3	-2.2	5.0	1.1	-11.8	1
O=C(CNC(=O)c1ccccc1C(=O)O)c1ccccc1	-9.9	12.4	.	0.8	21.6	0.9
O=C(NCCN1CCOCC1)c1cc2cc(Br)ccc2oc1=O	.	0.6	0.0	0.9	8.3	1
Cc1ccc(CC(=O)Nc2nc3c(s2)CCCC3)cc1	.	42.1	7.0	0.1	87.4*	0.6
